Test results published in ChEMBL document CHEMBL4619781 (J Med Chem, 2020).
Activity calls are given as the source filed them. No cut-off for these calls is given here.

How the values were obtained:
[1] = system: MDA-MB-231; assay: Cytotoxicity against human MDA-MB-231 cells assessed as reduction in cell viability measured after 72 hrs by CellTiter 96 aqueous one solution assay; format: functional, cell-based; conditions: MDA-MB-231, 72 h
Procedure, shortened: (§1)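 Cells diluted to 5 × 10^4 cells/mL in RPMI 1640 or DMEM with 10% FBS, streptomycin and penicillin; plated and incubated 24 h at 37 °C, 5% CO2. Medium replaced, then serial dilutions added from DMSO at final 0–1000 nM for 72 h. Absorbance at 490 nm read after 30–60 min with reagent. Mean ± SD of three replicates; EC50 by curve fitting.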

[2] = system: SF-295; assay: Cytotoxicity against human SF295 cells assessed as reduction in cell viability measured after 72 hrs by CellTiter 96 aqueous one solution assay; format: functional, cell-based; conditions: SF-295, 72 h; procedure, shortened: as §1
[3] = system: NCI-H226; assay: Cytotoxicity against human NCI-H226 cells assessed as reduction in cell viability measured after 72 hrs by CellTiter 96 aqueous one solution assay; format: functional, cell-based; conditions: NCI-H226, 72 h; procedure, shortened: as §1
[4] = system: SK-MEL-5; assay: Cytotoxicity against human SK-MEL-5 cells assessed as reduction in cell viability measured after 72 hrs by CellTiter 96 aqueous one solution assay; format: functional, cell-based; conditions: SK-MEL-5, 72 h; procedure, shortened: as §1
[5] = system: DNA; assay: Induction of Escherichia coli plasmid pUC19 DNA cleavage assessed as increase in relaxation of supercoiled plasmid DNA measured after 24 hrs by SYBR green staining based gel electrophoresis; format: nucleic-acid assay
Procedure, shortened: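 Supercoiled pUC19 (25 nM plasmid, […]) in Dulbecco's PBS pH 7.4 with 5% DMSO and varying compound concentrations, with or without 1 mM reduced glutathione, 37 °C for 24 h, in triplicate. Run on 1% agarose gel in TAE at 100 V for 1 h. Supercoiled (form I) band intensity normalized to DMSO controls.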

How did the EC50 [1] turn out when `C#CCOc1ccc2c(c1O)C(=O)c1c3c(cc(O)c1C2=O)[C@@]12O[C@@]1([C@](C)(O)[C@@H](O)C(=O)OC)[C@H](C#C/C=C\C#C[C@H]2O)N3` was run?
Its EC50 is 3.7 nM.

And the EC50 [2]?
Its EC50 is 2.8 nM.

And the EC50 [3]?
Its EC50 is 26 nM.

What about the EC50 [4] of the same molecule?
Its EC50 is 2.8 nM.

And the Activity [5]?
Its Activity is “Active”.

Which EC50 [1] does the source give for `COC(=O)[C@H](O)[C@@](C)(O)[C@@]12O[C@]13c1cc(O)c4c(c1N[C@H]2C#C/C=C\C#C[C@H]3O)C(=O)c1cc(O)ccc1C4=O` here?
Its EC50 is 37 nM.

What about the EC50 [2] of the same molecule?
Its EC50 is 51 nM.

What about the EC50 [3] of the same molecule?
The EC50 was 75 nM.

What about the EC50 [4] of the same molecule?
The EC50 was 36 nM.

And the Activity [5]?
The Activity was “Active”.

What does the source list for `COC(=O)[C@H](O)[C@@](C)(O)[C@@]12O[C@]13c1cc(O)c4c(c1N[C@H]2C#C/C=C\C#C[C@H]3O)C(=O)c1cc(OC)ccc1C4=O`?
EC50 [1]: 14 nM; EC50 [2]: 21 nM; EC50 [3]: 68 nM; EC50 [4]: 19 nM; Activity [5]: Active

For `COc1ccc2c(c1O)C(=O)c1c3c(cc(O)c1C2=O)[C@@]12O[C@@]1([C@@H](C)O)[C@H](C#C/C=C\C#C[C@H]2O)N3`, which EC50 [1] is on record?
The EC50 was 1.1 nM.

And the EC50 [2]?
The EC50 was 0.45 nM.

And the EC50 [3]?
The EC50 was 4.2 nM.

What about the EC50 [4] of the same molecule?
Its EC50 is 0.74 nM.

And the Activity [5]?
The Activity was “Active”.

How did the EC50 [1] turn out when `COC(=O)[C@H](O)[C@@](C)(O)[C@@]12O[C@]13c1cc(O)c4c(c1N[C@H]2C#C/C=C\C#C[C@H]3O)C(=O)c1c(ccc(OCC(C)=O)c1O)C4=O` was run?
The EC50 was 0.9 nM.

What about the EC50 [2] of the same molecule?
The EC50 was 1.1 nM.

What about the EC50 [3] of the same molecule?
Its EC50 is 3.7 nM.

And the EC50 [4]?
Its EC50 is 0.8 nM.

And the Activity [5]?
The Activity was “Active”.

With `COC(=O)[C@H](O)[C@@](C)(O)[C@@]12O[C@]13c1cc(O)c4c(c1N[C@H]2C#C/C=C\C#C[C@H]3O)C(=O)c1c(ccc(OC)c1O)C4=O` as the molecule, how does the EC50 [1] read?
The EC50 was 5 nM.

And the EC50 [2]?
The EC50 was 4 nM.

What about the EC50 [3] of the same molecule?
The EC50 was 32 nM.

And the EC50 [4]?
Its EC50 is 2.8 nM.

What about the Activity [5] of the same molecule?
Its Activity is “Active”.

What does the source list for `COC(=O)[C@H](O)[C@@](C)(O)[C@@]12O[C@]13c1cc(O)c4c(c1N[C@H]2C#C/C=C\C#C[C@H]3O)C(=O)c1c(ccc(O)c1O)C4=O`?
EC50 [1]: 34 nM; EC50 [2]: 45 nM; EC50 [3]: 66 nM; EC50 [4]: 32 nM; Activity [5]: Active
